ChEMBL document CHEMBL5335820, “Novel quinolinepiperazinyl-aryltetrazoles targeting the blood stage of Plasmodium falciparum” (RSC Med Chem, 2024)
The source made the active and inactive calls. No cut-off for these calls is given here.

System: Plasmodium falciparum
Test: Antiplasmodial activity against chloroquine resistant schizont stage Plasmodium falciparum INDO infected in human erythrocytes assessed as decrease in parasitemia at 5.62 uM incubated for 4 hrs by time-kill kinetics based FACS analysis
Type: functional, organism-based
Conditions: Erythrocyte
Method in brief: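 PfINDO early schizonts (32–36 h post-invasion) and late schizonts (42–45 h post-invasion) were exposed to 5.62 or 4.30 μM for up to 16 h, washed at 4 h intervals, then cultured drug-free to a total of 96 h. Parasitemia was counted by FACS on 10^5 cells at the end of the second cycle; schizont rupture was checked microscopically.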

Clc1ccc2c(N3CCN(CCCn4nnc(-c5ccc(Br)cc5)n4)CC3)ccnc2c1
Activity: Active
